Consider 74 sequences from the array DNA melting data of Ke et al. (doi:10.1101/2024.01.08.574731).

Data set [1] is described as follows: folding enthalpy; higher = less favourable; fluorescence melt of hairpins on a sequencing array, two-state fit. The conditions noted are these: sodium 0.088 M. The essentials: (§1)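 Library hairpins on a sequenced MiSeq flow cell carried annealed Cy3 and quencher oligos, and their Cy3 fluorescence was imaged in 50 mM Na-HEPES pH 8.0 with 25 mM NaCl, in 2.5 °C steps up to 60 °C. Signals were normalised to Cy3 before quenching and to control constructs. Melting temperature and folding enthalpy were obtained from bootstrapped two-state fits, combined by inverse-variance weighting across four replicates, and the fitted temperatures were then raised by 9.35 °C to match UV melts.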

The nature of data set [2]: melting temperature; fluorescence melt of hairpins on a sequencing array, two-state fit, raised by 9.35 °C to match UV melts. The conditions noted are these: sodium 0.088 M. The essentials: as §1

In the case of GAGTGGCGAAAGCCCCTC (((.(((....))).))), the folding enthalpy in data set [1] was -83.4 kJ/mol. For the same sequence, in data set [2], the Tm turned out to be 48.3 °C.
With GAGTGGGAAACCACTC ((((((....)))))), in data set [1], the folding enthalpy was -141 kJ/mol. Also, the Tm in data set [2] turned out to be 60.7 °C.
Taken in the same sequence, the figures for GAGTGGGCGAAAGCCCTC (((..(((....)))))) were -34.6 kJ/mol and 34 °C.
For the sequence GAGTGGGGAAACCCACCC (.(((((....))))).), the folding enthalpy in data set [1] was -50.9 kJ/mol. Further, in data set [2], the Tm stood at 42.7 °C.
Taken in the same sequence, the figures for GAGTGTACGAAAGTACTC (((..(((....)))))) were -49.1 kJ/mol and 32.8 °C.
The like results for GAGTGTGGAAACGCATTC ((.((.(....).)).)) were, in that order, -79.6 kJ/mol and 28.5 °C.
The like results for GAGTTACGAAAGTACTC (((.(((....)))))) were, in that order, -106 kJ/mol and 43.2 °C.
For GAGTTACGAAAGTAGCTC (((.(((....))).))), in data set [1], the folding enthalpy is -144 kJ/mol. Besides, in data set [2], the Tm came out at 51.2 °C.
Taken in the same sequence, the figures for GAGTTCCGAAAGGACCTC (((.(((....))).))) were -120 kJ/mol and 47.2 °C.
For the sequence GAGTTCGGAAACAAACTC (((((.(....).))))), the folding enthalpy in data set [1] was -115 kJ/mol. Further, the Tm in data set [2] is 34 °C.
As to GAGTTGGGAAACCAATTC ((.((((....)))).)), the folding enthalpy in data set [1] is -120 kJ/mol. The Tm in data set [2] was found to be 40 °C.
Consider GAGTTGGGAAACTAGCTC (((.(.(....).).))), for which the folding enthalpy in data set [1] is -62.9 kJ/mol. For the same sequence, the Tm in data set [2] amounted to 29 °C.
The like results for GAGTTTGCGAAAGCACTC (((..(((....)))))) were, in that order, -63.8 kJ/mol and 34.1 °C.
Taken in the same sequence, the figures for GAGTTTGGAAACAGACTC ((((.((....)).)))) were -118 kJ/mol and 41.1 °C.
Consider GAGTTTGGAAACGAATTC ((.((.(....).)).)), for which the folding enthalpy in data set [1] is -76.9 kJ/mol. Moreover, in data set [2], the Tm stood at 33.5 °C.
The like results for GATAAACCGAAAGGTATC (((..(((....)))))) were, in that order, -58 kJ/mol and 30 °C.
Turning to GATAAAGGAAACTTTATC (((((((....))))))), the folding enthalpy in data set [1] was -133 kJ/mol. In data set [2], the Tm came to 44.4 °C.
As for GATAACGAAAGTTGATC ((((((....))).))), the folding enthalpy in data set [1] is -46.8 kJ/mol. The Tm in data set [2] turned out to be 27.6 °C.
GATAACGGAAACGCTATC ((((.((....)).)))): the folding enthalpy in data set [1] was -123 kJ/mol. In addition, the Tm in data set [2] came to 34.4 °C.
Turning to GATAAGGCGAAAGCCATC (((..(((....)))))), in data set [1], the folding enthalpy is -38.5 kJ/mol. In data set [2], the Tm was 29.6 °C.
With GATAATGAAAATTATC ((((((....)))))), the folding enthalpy in data set [1] is -85.8 kJ/mol. For the same sequence, the Tm in data set [2] worked out at 37.9 °C.
With GATACACGAAAGTGCATC (((.(((....))).))), in data set [1], the folding enthalpy was -99.1 kJ/mol. Moreover, in data set [2], the Tm was 44.2 °C.
On to GATACCCGAAAGGGATC (((.(((....)))))), for which, in data set [1], the folding enthalpy is -67.3 kJ/mol. Moreover, the Tm in data set [2] turned out to be 42.1 °C.
Turning to GATACCGAAAGGTACATC ((((((....)))..))), the folding enthalpy in data set [1] is -43.6 kJ/mol. Also, in data set [2], the Tm came out at 26.9 °C.
Taken in the same sequence, the figures for GATACCGAAAGGTATC ((((((....)))))) were -162 kJ/mol and 62.5 °C.
The like results for GATACCGAAAGGTCAATC ((((((....)))..))) were, in that order, -34.7 kJ/mol and 21.7 °C.
The like results for GATACCGAAAGGTTCATC ((((((....)))..))) were, in that order, -51.9 kJ/mol and 32 °C.
In the case of GATACCGGAAACGGTACC (.(((((....))))).), in data set [1], the folding enthalpy was -57.1 kJ/mol. The Tm in data set [2] turned out to be 38.8 °C.
With GATACGACGAAAGTCATC (((..(((....)))))), in data set [1], the folding enthalpy was -44.4 kJ/mol. The Tm in data set [2] came to 24.6 °C.
Regarding GATACGGGAAACTGTATC (((((.(....).))))), in data set [1], the folding enthalpy is -155 kJ/mol. Further, the Tm in data set [2] came to 43.8 °C.
GATACTGGAAACAGTATC (((((((....))))))): the folding enthalpy in data set [1] was -169 kJ/mol. Besides, the Tm in data set [2] was found to be 54.6 °C.
The like results for GATACTGGAAACGGTATC (((((.(....).))))) were, in that order, -127 kJ/mol and 42.7 °C.
The like results for GATAGAGGAAACTCTGTC ((.((((....)))).)) were, in that order, -134 kJ/mol and 38 °C.
Taken in the same sequence, the figures for GATAGCGAAAGCTATATC ((((((....)))..))) were -59.9 kJ/mol and 46.6 °C.
As to GATAGCGAAAGCTATC ((((((....)))))), the folding enthalpy in data set [1] was -138 kJ/mol. Further, the Tm in data set [2] worked out at 61.3 °C.
The like results for GATAGCGAAAGCTCAATC ((((((....)))..))) were, in that order, -43.6 kJ/mol and 21.7 °C.
The like results for GATAGCGAAAGCTCTATC ((((((....)))..))) were, in that order, -46.6 kJ/mol and 26.4 °C.
Taken in the same sequence, the figures for GATAGCGAAAGCTTCATC ((((((....)))..))) were -50.1 kJ/mol and 28.3 °C.
For GATAGCGGAAACGCTACC (.(((((....))))).), the folding enthalpy in data set [1] was -50.8 kJ/mol. The Tm in data set [2] came out at 40.4 °C.
The like results for GATAGCGGAAACGCTGTC ((.((((....)))).)) were, in that order, -105 kJ/mol and 52.2 °C.
As for GATAGGCGAAAGCCCATC (((.(((....))).))), in data set [1], the folding enthalpy is -57.9 kJ/mol. Also, the Tm in data set [2] is 37.7 °C.
Taken in the same sequence, the figures for GATAGGCGAAAGCCGATC (((.(((....))).))) were -70.3 kJ/mol and 55.5 °C.
Regarding GATAGGGCGAAAGCCATC (((..(((....)))))), the folding enthalpy in data set [1] was -38.1 kJ/mol. In data set [2], the Tm is 31.2 °C.
Consider GATAGGGGAAACCTTATC ((((.((....)).)))), for which the folding enthalpy in data set [1] is -107 kJ/mol. Further, in data set [2], the Tm turned out to be 33.6 °C.
Taken in the same sequence, the figures for GATAGGGGAAACTCTATC (((((.(....).))))) were -131 kJ/mol and 35.7 °C.
For GATATAGAAATATATC ((((((....)))))), the folding enthalpy in data set [1] is -62.7 kJ/mol. In addition, the Tm in data set [2] was 31.8 °C.
Taken in the same sequence, the figures for GATATCCGAAAGGAATC (((.(((....)))))) were -54.1 kJ/mol and 30.2 °C.
Taken in the same sequence, the figures for GATATCGGAAACGATACC (.(((((....))))).) were -72.4 kJ/mol and 33.7 °C.
The like results for GATATCGGAAACGATGTC ((.((((....)))).)) were, in that order, -128 kJ/mol and 46.7 °C.
Take GATATGCGAAAGCAATC (((.(((....)))))): the folding enthalpy in data set [1] is -44.7 kJ/mol. In addition, the Tm in data set [2] was found to be 30 °C.
For the sequence GATATGCGAAAGCAGATC (((.(((....))).))), in data set [1], the folding enthalpy is -127 kJ/mol. Besides, in data set [2], the Tm stood at 53.3 °C.
For GATATGGGAAACCATATC (((((((....))))))), the folding enthalpy in data set [1] was -157 kJ/mol. The Tm in data set [2] worked out at 53.3 °C.
Taken in the same sequence, the figures for GATATTACGAAAGTAATC (((..(((....)))))) were -48.7 kJ/mol and 34.7 °C.
The like results for GATATTGGAAACGATATC (((((.(....).))))) were, in that order, -138 kJ/mol and 36.2 °C.
Taken in the same sequence, the figures for GATCAAAAGGTTGATC ((((((....)))))) were -100 kJ/mol and 36.1 °C.
As for GATCAAAATTTTGATC ((((((....)))))), the folding enthalpy in data set [1] was -168 kJ/mol. Moreover, in data set [2], the Tm worked out at 48.3 °C.
Taken in the same sequence, the figures for GATCAAACAATTGATC ((((((....)))))) were -94.5 kJ/mol and 37.1 °C.
On to GATCAAACCTTGATC ((((((...)))))), for which the folding enthalpy in data set [1] was -122 kJ/mol. In data set [2], the Tm was 40.9 °C.
The like results for GATCAAACGCTTGATC ((((((....)))))) were, in that order, -124 kJ/mol and 41.5 °C.
Taken in the same sequence, the figures for GATCAAACTTTTGATC ((((((....)))))) were -117 kJ/mol and 45.9 °C.
The like results for GATCAAAGAATTGATC ((((((....)))))) were, in that order, -91.4 kJ/mol and 40 °C.
As to GATCAAAGAGTTGATC ((((((....)))))), the folding enthalpy in data set [1] was -89.2 kJ/mol. The Tm in data set [2] was 37.2 °C.
As to GATCAAAGCTTTGATC ((((((....)))))), the folding enthalpy in data set [1] was -240 kJ/mol. Besides, the Tm in data set [2] stood at 50.8 °C.
Taken in the same sequence, the figures for GATCAAAGGTTTGATC ((((((....)))))) were -135 kJ/mol and 44.8 °C.
Taken in the same sequence, the figures for GATCAAATAATTGATC ((((((....)))))) were -117 kJ/mol and 34.7 °C.
In the case of GATCAAATATTGATC ((((((...)))))), the folding enthalpy in data set [1] was -137 kJ/mol. The Tm in data set [2] was 40.2 °C.
Taken in the same sequence, the figures for GATCAAATGGTTGATC ((((((....)))))) were -119 kJ/mol and 39.6 °C.
With GATCAAATTATTGATC ((((((....)))))), the folding enthalpy in data set [1] was -116 kJ/mol. The Tm in data set [2] worked out at 41.4 °C.
The like results for GATCAACAGTTGATC ((((((...)))))) were, in that order, -169 kJ/mol and 41.7 °C.
For the sequence GATCAACCGCTTGATC ((((((....)))))), in data set [1], the folding enthalpy is -144 kJ/mol. In data set [2], the Tm is 44.2 °C.
On to GATCAACCGTTTGATC ((((((....)))))), for which the folding enthalpy in data set [1] is -147 kJ/mol. Moreover, the Tm in data set [2] amounted to 42.8 °C.
For the sequence GATCAACCTTTGATC ((((((...)))))), the folding enthalpy in data set [1] was -135 kJ/mol. Further, the Tm in data set [2] was found to be 42 °C.
The like results for GATCAACGAAAGTTTATC (((.(((....))).))) were, in that order, -117 kJ/mol and 32.5 °C.
With GATCAACGACTTGATC ((((((....)))))), the folding enthalpy in data set [1] was -135 kJ/mol. In addition, in data set [2], the Tm came out at 40.7 °C.
